The record followed here is ChEMBL document CHEMBL1811853, “Design and evaluation of 3-aminopyrazolopyridinone kinase inhibitors inspired by the natural product indirubin” (Bioorg Med Chem, 2011).

Experiment [1] concerns the target Tyrosine-protein kinase Fyn (Homo sapiens, UniProt P06241). As to the kind of experiment: Inhibition of FYN at 30 uM by microfluidic mobility shift assay. Put shortly: (§1)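 Single-concentration screen, singlicate, 30 uM final (diluted from 1 mM DMSO solutions), fluorescently tagged peptide substrate appropriate to each kinase, ATP at apparent Km for each protein. Phosphorylated and unphosphorylated peptides separated electrophoretically; conversion is the phosphorylated peak area over the sum of both peaks. No-inhibitor and no-ATP controls; H89 reference on each plate.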

The target of experiment [2] is Glycogen synthase kinase-3 beta (Homo sapiens) (UniProt P49841). As to the kind of experiment: Inhibition of GSK3B at 30 uM by microfluidic mobility shift assay. In outline:
as §1

Experiment [3] concerns the target Serine/threonine-protein kinase Chk2 (Homo sapiens, UniProt O96017). As to the kind of experiment: Inhibition of CHK2 at 30 uM by microfluidic mobility shift assay. In outline: as §1
Experiment [4] concerns the target Ribosomal protein S6 kinase alpha-1 (Homo sapiens) (UniProt Q15418). Briefly: Inhibition of RSK1 at 30 uM by microfluidic mobility shift assay. Put shortly: as §1
For experiment [5], the target named is RAC-alpha serine/threonine-protein kinase (Homo sapiens) (UniProt P31749). Briefly: Inhibition of AKT1 at 30 uM by microfluidic mobility shift assay. Put shortly: as §1
Sequence of RAC-alpha serine/threonine-protein kinase (Homo sapiens) (P31749 whole entry): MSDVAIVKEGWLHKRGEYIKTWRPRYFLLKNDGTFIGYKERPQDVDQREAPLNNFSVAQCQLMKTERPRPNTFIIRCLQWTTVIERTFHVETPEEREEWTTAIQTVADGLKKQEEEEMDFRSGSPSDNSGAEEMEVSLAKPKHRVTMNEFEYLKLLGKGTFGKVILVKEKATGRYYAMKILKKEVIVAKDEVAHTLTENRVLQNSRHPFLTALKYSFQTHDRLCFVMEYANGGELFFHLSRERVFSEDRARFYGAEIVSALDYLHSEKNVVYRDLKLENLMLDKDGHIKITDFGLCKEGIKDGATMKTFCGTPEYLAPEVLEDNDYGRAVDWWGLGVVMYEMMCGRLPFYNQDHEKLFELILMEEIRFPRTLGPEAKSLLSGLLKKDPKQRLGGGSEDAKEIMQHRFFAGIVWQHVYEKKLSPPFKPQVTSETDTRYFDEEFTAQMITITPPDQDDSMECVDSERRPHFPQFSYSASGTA
Experiment [6] concerns the target Tyrosine-protein kinase ABL1 (Homo sapiens, UniProt P00519). Briefly: Inhibition of ABL at 30 uM by microfluidic mobility shift assay. In outline:
as §1

Experiment [7] concerns the target Proto-oncogene tyrosine-protein kinase Src (Homo sapiens, UniProt P12931). As to the kind of experiment: Inhibition of SRC at 30 uM by microfluidic mobility shift assay. Put shortly: as §1
Experiment [8] deals with Mitogen-activated protein kinase 1 (Homo sapiens) (UniProt P28482). Briefly: Inhibition of ERK2 at 30 uM by microfluidic mobility shift assay. In outline: as §1
Sequence of Mitogen-activated protein kinase 1 (Homo sapiens) (P28482 whole entry): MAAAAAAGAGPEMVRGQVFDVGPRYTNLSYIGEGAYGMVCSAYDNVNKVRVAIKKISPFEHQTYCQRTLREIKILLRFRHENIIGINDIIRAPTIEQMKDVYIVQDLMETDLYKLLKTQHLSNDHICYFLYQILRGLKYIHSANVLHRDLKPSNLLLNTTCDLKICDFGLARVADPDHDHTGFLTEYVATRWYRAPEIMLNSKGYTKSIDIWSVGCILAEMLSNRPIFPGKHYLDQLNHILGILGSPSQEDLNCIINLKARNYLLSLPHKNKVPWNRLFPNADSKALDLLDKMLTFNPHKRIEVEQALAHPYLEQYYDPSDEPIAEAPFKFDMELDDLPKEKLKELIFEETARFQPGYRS
The target in experiment [9] is Tyrosine-protein kinase Lck (Homo sapiens, UniProt P06239). As to the kind of experiment: Inhibition of LCK at 30 uM by microfluidic mobility shift assay. In outline:
as §1

Experiment [10] addresses Ribosomal protein S6 kinase alpha-5 (Homo sapiens) (UniProt O75582). Briefly: Inhibition of MSK1 at 30 uM by microfluidic mobility shift assay. Put shortly:
as §1

Experiment [11] in a line: Inhibition of PKA at 30 uM by microfluidic mobility shift assay. In outline:
as §1

The target in experiment [12] is Mitogen-activated protein kinase 3 (Homo sapiens) (UniProt P27361). As to the kind of experiment: Inhibition of ERK1 at 30 uM by microfluidic mobility shift assay. Put shortly:
as §1

The target of experiment [13] is Mitogen-activated protein kinase 14 (Homo sapiens, UniProt Q16539). As to the kind of experiment: Inhibition of p38alpha at 30 uM by microfluidic mobility shift assay. Put shortly:
as §1

Experiment [14] deals with MAP kinase-activated protein kinase 2 (Homo sapiens, UniProt P49137). Briefly: Inhibition of MAPKAPK2 at 30 uM by microfluidic mobility shift assay. Put shortly: as §1
In experiment [15] the target is T1, Protein kinase C zeta type (Homo sapiens) (UniProt Q05513).
T1 sequence (whole entry): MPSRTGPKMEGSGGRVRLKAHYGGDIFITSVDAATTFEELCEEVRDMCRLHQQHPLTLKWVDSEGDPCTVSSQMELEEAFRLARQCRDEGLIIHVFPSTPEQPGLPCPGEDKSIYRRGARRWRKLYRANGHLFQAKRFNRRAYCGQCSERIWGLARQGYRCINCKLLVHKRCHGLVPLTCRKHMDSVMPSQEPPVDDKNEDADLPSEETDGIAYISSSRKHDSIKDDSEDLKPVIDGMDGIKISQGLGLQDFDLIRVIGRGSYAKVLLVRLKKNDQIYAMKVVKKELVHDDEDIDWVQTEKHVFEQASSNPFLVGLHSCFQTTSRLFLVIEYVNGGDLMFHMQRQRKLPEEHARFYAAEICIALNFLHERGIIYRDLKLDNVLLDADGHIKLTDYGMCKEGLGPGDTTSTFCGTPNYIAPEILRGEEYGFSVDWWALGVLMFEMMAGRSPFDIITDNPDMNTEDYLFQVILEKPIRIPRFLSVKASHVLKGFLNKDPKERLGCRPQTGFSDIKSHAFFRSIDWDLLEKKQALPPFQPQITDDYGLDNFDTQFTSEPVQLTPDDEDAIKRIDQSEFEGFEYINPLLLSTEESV
Briefly: Inhibition of PKCz at 30 uM by microfluidic mobility shift assay. Put shortly: as §1

The target of experiment [16] is RAC-beta serine/threonine-protein kinase (Homo sapiens) (UniProt P31751). Briefly: Inhibition of AKT2 at 30 uM by microfluidic mobility shift assay. In outline:
as §1

Experiment [17] deals with Tyrosine-protein kinase Lyn (Homo sapiens, UniProt P07948). Briefly: Inhibition of LYN at 30 uM by microfluidic mobility shift assay. In outline: as §1
Sequence of Tyrosine-protein kinase Lyn (P07948 2-512 limits assumed): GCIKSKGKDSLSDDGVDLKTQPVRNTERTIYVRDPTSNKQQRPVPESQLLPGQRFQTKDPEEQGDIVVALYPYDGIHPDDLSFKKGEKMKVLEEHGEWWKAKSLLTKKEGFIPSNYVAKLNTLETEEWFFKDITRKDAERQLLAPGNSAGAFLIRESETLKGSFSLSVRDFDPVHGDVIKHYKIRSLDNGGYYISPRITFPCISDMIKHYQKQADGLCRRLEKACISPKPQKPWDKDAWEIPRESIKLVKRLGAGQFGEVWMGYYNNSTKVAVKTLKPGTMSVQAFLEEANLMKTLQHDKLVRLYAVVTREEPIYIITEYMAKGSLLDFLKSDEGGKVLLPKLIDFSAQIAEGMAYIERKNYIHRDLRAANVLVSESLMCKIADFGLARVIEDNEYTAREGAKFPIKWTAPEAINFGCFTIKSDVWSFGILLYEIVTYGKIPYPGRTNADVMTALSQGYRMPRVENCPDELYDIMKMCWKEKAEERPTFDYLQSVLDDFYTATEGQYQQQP
Experiment [18] deals with T2, Aurora kinase A (Homo sapiens) (UniProt O14965).
T2 sequence (whole entry): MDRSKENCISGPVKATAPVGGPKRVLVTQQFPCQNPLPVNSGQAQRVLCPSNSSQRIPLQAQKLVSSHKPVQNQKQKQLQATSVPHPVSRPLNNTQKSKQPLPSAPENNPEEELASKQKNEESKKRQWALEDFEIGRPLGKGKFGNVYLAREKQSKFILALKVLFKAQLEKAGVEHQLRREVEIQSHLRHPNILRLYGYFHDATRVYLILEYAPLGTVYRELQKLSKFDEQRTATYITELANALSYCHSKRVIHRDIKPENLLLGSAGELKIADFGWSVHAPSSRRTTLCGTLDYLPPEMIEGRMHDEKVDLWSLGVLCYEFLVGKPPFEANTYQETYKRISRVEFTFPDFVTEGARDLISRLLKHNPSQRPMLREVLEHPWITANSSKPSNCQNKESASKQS
Briefly: Inhibition of AurA at 30 uM by microfluidic mobility shift assay. Put shortly:
as §1

Sequence of Proto-oncogene tyrosine-protein kinase Src (P12931 2-536 limits assumed): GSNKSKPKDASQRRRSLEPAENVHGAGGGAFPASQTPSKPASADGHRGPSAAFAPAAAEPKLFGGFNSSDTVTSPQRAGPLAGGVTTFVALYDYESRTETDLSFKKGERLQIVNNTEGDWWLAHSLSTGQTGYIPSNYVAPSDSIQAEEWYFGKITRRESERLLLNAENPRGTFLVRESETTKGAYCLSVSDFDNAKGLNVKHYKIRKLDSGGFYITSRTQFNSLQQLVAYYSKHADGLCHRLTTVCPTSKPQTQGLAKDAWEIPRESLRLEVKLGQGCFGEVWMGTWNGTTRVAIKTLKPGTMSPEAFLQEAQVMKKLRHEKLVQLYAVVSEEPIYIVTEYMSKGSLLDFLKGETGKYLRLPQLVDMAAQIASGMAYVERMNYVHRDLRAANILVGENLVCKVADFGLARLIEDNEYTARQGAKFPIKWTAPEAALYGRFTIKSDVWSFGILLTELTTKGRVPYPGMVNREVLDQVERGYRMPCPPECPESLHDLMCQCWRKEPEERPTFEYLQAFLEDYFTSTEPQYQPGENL
Sequence of Ribosomal protein S6 kinase alpha-1 (Homo sapiens) (Q15418 whole entry): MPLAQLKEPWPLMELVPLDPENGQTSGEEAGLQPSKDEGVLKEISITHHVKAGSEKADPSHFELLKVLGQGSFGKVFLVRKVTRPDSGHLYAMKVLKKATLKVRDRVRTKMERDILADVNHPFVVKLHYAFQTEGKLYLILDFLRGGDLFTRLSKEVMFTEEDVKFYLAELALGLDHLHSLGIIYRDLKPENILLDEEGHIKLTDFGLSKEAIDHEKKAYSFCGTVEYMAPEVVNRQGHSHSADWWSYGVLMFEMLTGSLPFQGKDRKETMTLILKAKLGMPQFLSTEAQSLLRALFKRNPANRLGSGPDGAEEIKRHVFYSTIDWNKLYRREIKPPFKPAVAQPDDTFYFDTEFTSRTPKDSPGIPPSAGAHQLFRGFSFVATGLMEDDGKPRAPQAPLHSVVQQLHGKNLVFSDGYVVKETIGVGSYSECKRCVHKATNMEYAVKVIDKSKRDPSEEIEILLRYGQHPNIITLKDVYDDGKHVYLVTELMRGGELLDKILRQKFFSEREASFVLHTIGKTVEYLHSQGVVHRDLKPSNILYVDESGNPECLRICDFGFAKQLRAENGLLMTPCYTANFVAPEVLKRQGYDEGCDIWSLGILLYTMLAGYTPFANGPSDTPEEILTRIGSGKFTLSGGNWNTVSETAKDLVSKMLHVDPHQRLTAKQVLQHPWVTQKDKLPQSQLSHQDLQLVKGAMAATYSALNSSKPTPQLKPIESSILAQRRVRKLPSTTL
Sequence of Mitogen-activated protein kinase 14 (Q16539 whole entry): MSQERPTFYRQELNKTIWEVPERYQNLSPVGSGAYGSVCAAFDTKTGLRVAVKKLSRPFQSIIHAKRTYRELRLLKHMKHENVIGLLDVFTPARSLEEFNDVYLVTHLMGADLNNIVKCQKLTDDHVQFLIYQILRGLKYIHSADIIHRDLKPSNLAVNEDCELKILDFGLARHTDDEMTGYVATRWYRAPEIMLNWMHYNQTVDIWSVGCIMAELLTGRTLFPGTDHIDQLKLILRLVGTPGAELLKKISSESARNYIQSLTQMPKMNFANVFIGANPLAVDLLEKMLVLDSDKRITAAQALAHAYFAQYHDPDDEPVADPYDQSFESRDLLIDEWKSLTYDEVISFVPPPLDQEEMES
Sequence of Mitogen-activated protein kinase 3 (Homo sapiens) (P27361 whole entry): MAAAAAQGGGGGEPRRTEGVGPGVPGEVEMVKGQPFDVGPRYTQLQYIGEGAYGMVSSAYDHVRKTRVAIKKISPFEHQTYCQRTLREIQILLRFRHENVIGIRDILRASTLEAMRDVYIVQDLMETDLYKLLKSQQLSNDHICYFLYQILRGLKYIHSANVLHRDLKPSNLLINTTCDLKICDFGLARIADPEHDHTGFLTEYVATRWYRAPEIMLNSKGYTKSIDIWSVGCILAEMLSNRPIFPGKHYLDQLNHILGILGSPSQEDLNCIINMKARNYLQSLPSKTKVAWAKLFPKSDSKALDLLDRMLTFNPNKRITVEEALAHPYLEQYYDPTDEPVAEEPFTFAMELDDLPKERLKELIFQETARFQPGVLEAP
Sequence of Tyrosine-protein kinase Fyn (P06241 2-537 limits assumed): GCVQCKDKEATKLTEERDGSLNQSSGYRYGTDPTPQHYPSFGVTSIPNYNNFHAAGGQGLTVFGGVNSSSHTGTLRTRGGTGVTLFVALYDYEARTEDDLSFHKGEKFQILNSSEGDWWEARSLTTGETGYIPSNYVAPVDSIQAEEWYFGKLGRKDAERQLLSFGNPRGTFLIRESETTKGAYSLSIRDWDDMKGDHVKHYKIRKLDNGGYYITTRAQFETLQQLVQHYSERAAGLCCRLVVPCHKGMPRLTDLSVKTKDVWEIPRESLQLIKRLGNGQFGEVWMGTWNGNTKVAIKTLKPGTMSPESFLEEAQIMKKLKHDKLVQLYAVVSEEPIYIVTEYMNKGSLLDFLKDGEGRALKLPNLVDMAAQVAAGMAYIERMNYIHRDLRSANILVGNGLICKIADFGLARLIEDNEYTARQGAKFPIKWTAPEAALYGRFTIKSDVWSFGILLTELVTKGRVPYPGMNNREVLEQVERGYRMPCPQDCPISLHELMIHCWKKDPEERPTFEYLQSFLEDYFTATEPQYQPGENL
Sequence of Glycogen synthase kinase-3 beta (Homo sapiens) (P49841 whole entry, looked up): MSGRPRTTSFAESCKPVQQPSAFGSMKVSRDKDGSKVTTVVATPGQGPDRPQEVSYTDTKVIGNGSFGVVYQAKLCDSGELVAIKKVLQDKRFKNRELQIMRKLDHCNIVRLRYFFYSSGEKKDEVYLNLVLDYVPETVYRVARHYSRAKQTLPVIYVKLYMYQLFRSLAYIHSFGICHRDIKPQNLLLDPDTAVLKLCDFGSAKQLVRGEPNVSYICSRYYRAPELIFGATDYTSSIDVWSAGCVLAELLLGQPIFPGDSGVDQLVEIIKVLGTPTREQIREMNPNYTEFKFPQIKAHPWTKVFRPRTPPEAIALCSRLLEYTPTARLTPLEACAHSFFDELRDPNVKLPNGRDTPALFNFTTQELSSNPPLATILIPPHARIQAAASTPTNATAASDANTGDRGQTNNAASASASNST
Sequence of Serine/threonine-protein kinase Chk2 (O96017 whole entry): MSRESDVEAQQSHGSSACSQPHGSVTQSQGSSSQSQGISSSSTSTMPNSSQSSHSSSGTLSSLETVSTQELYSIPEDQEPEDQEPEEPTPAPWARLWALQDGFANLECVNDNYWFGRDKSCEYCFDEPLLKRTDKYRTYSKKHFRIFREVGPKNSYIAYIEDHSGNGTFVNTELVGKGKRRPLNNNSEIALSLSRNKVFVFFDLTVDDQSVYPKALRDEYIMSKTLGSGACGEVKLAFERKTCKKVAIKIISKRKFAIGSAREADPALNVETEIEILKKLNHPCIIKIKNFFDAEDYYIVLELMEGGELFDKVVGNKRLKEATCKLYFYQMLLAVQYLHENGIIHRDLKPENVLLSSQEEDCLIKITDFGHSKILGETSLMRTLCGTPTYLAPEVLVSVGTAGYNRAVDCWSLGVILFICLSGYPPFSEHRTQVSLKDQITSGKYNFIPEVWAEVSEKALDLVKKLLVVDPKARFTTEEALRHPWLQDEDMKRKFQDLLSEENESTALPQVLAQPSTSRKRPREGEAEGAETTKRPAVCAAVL

As for `Nc1n[nH]c2c3c([nH]c(=O)c12)CCCC3`, the inhibition is 11% in [1]; 23% in experiment [2]; 7% in experiment [3]; -9% in experiment [4]; -3% in [5]; 0% in [6]. Besides, the inhibition was determined as 6% in experiment [7]; 6% in experiment [8]; 7% in experiment [9]; 1% in experiment [10]; 2% in experiment [11]; 5% in [12]. In addition, the inhibition was -4% in experiment [13]; 5% in [14]; -5% in experiment [15]; -1% in [16]; 12% in experiment [17]; 12% in [18].
As for `COc1ccc(-c2c(C)[nH]c(=O)c3c(N)nn(C)c23)cc1`, the inhibition in experiment [1] turned out to be 20%; in experiment [2], 58%; in experiment [3], 18%; in [4] it was 18%; in [5] it was 13%; in experiment [6], 23%. The inhibition in experiment [7] was 15%; in experiment [8], 7%; in experiment [9] it was 11%; in experiment [10], 13%; in [11], 10%; in experiment [12], 13%. Besides, the inhibition in experiment [13] is -1%; in experiment [14], 24%; in experiment [15], 10%; in experiment [16], 25%; in experiment [17] it was 19%; in [18] it was 31%.
For `CN1CCN(c2ccc(-c3cc4nn(-c5ccccc5)c(N)c4c(=O)[nH]3)cc2)CC1`, the inhibition came out at 99% in experiment [1]; 12% in experiment [2]; 18% in experiment [3]; 19% in experiment [4]; 3% in experiment [5]; 99% in [6]. Moreover, the inhibition turned out to be 99% in experiment [7]; 7% in experiment [8]; 100% in experiment [9]; 12% in experiment [10]; 2% in experiment [11]; 0% in experiment [12]. The inhibition in experiment [13] amounted to 85%; in experiment [14] it was 4%; in experiment [15], 23%; in experiment [16], 10%; in experiment [17] it was 100%; in experiment [18], 66%.
For the compound `COc1ccc(S(=O)(=O)Nc2nn(C)c3cc(C)[nH]c(=O)c23)c(OC)c1`, the inhibition in experiment [1] was 3%; in [2], 0%; in experiment [3], 6%; in [4], -2%; in experiment [5] it was 10%; in [6] it was 3%. The inhibition in experiment [7] is 2%; in experiment [8], 1%; in experiment [9], -1%; in [10] it was 3%; in [11], 3%; in [12], 4%. The inhibition is -4% in experiment [13]; 2% in [14]; 21% in experiment [15]; 6% in experiment [16]; -1% in experiment [17]; -9% in experiment [18].
Consider `Cn1nc(N)c2c(=O)[nH]c(-c3ccccn3)cc21`, for which the inhibition in [1] is 24%; in [2], 46%; in experiment [3] it was 25%; in experiment [4], 9%; in experiment [5], 7%; in [6], 27%. Besides, the inhibition in experiment [7] is 18%; in [8], 9%; in experiment [9] it was 21%; in experiment [10], -4%; in experiment [11], 5%; in experiment [12], 10%. In addition, the inhibition in experiment [13] was 1%; in experiment [14] it was 36%; in experiment [15], 0%; in experiment [16], 10%; in [17], 10%; in [18], 7%.
As to `Nc1n[nH]c2cc(-c3ccncc3)[nH]c(=O)c12`, the inhibition is 28% in [1]; 95% in experiment [2]; 34% in experiment [3]; 22% in experiment [4]; 2% in [5]; 28% in experiment [6]. For the same compound, the inhibition in [7] worked out at 46%; in experiment [8] it was 38%; in experiment [9], 37%; in experiment [10], 29%; in [11] it was 55%; in [12] it was 57%. The inhibition in experiment [13] was 1%; in experiment [14] it was 37%; in [15] it was 10%; in experiment [16], 4%; in experiment [17] it was 39%; in [18], 43%.
Consider `CN1CCN(c2ccc(-c3cc4[nH]nc(N)c4c(=O)[nH]3)cc2)CC1`, for which the inhibition in experiment [1] was 76%; in [2], 42%; in experiment [3], 68%; in experiment [4] it was 26%; in experiment [5], 9%; in [6], 86%. The inhibition in experiment [7] was 85%; in experiment [8], -2%; in experiment [9] it was 74%; in experiment [10], 83%; in experiment [11], 98%; in experiment [12], 4%. The inhibition in experiment [13] turned out to be 7%; in experiment [14], 55%; in experiment [15], 35%; in experiment [16] it was 6%; in experiment [17], 76%; in [18], 51%.
As to `COc1cccc(-c2cc3c(c(N)nn3C)c(=O)[nH]2)c1`, the inhibition is 23% in experiment [1]; 61% in [2]; 31% in experiment [3]; 22% in experiment [4]; -5% in experiment [5]; 21% in [6]. Further, the inhibition in experiment [7] stood at 30%; in [8], 22%; in experiment [9], 22%; in [10], 2%; in experiment [11] it was 7%; in [12], 19%. The inhibition in experiment [13] was 2%; in experiment [14], 47%; in [15] it was 6%; in experiment [16], 1%; in [17], 26%; in experiment [18] it was 17%.
